These results are taken from ChEMBL document CHEMBL3045866, “A novel family of insect-selective peptide neurotoxins targeting insect large-conductance calcium-activated K+ channels isolated from the venom of the theraphosid spider Eucratoscelus constrictus” (Mol Pharmacol, 2011).

Active and inactive are the calls of the source. The rule behind the calls is not given here.

In series [1] the test system is Mus musculus. Kind of series: Neurotoxicity against Mus musculus C57BL/6 (mouse) assessed as ataxia at 500 pmol, icv. It is filed as toxicity, organism-based. As to conditions: in vivo, icv_or_intrathecal. Summed up: (§1)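 Female C57BL/6 mice (~20 g) lightly anesthetized with diethylether. 5 µl of sample in BSA solution injected into the left cerebral ventricle. Posture, behavior and neurotoxic signs observed; n = 2.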

Series [2] has as its system Mus musculus. Kind of series: Neurotoxicity against Mus musculus C57BL/6 (mouse) assessed as tonic paralysis at 500 pmol, icv measured after 4 hr. It is filed as toxicity, organism-based. As to conditions: in vivo, icv_or_intrathecal.
Series [3] relates to Mus musculus. Kind of series: Neurotoxicity against Mus musculus C57BL/6 (mouse) assessed as cyanosis at 500 pmol, icv measured after 4 hr. It is filed as toxicity, organism-based. To be noted: in vivo, icv_or_intrathecal.
The nature of series [4]: Inhibition of delayed rectifier potassium channel IK(DR) in Periplaneta americana (American cockroach) DUM neurons assessed as effect on voltage-dependent activation at 330 nM measured at holding potential -90 mV depolarized to +40 mV with 100 ms increments after 10 min by whole cell voltage clamp ….
Series [5] can be described thus: Reversible inhibition of Potassium channel Kv in Periplaneta americana (American cockroach) DUM neurons at 330 nM measured at holding potential -90 mV depolarized to +30 mV after 10 min by whole cell patch clamp assay relative to control.
For series [6], the system named is Mus musculus. Kind of series: Neurotoxicity against Mus musculus C57BL/6 (mouse) assessed as convulsion at 500 pmol, icv. As to conditions: in vivo, icv_or_intrathecal. It is filed as toxicity, organism-based. The essentials: as §1
Series [7] can be described thus: Inhibition of transient A type potassium channel IK(A) in Periplaneta americana (American cockroach) DUM neurons assessed as effect on voltage-dependent activation at 330 nM measured at holding potential -90 mV depolarized to +40 mV with 100 ms increments after 10 min by whole cell patch clamp …. In general terms: The patch-clamp technique gives a direct electrical read-out from membranes.

The target in series [8] is Voltage-dependent calcium channel alpha-1 subunit (Blattella germanica) (UniProt O18323). Kind of series: Inhibition of mid-low voltage activated Cav channel in Periplaneta americana (American cockroach) DUM neurons assessed as effect on voltage-dependent activation at 330 nM measured at holding potential -90 mV depolarized to +70 mV with 10 mV increments after 10 min by whole cell patch clamp assay. The essentials:
(§2)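 Ba2+ currents through M-LVA and HVA Cav channels recorded by whole-cell clamp in cockroach DUM neurons at 20–23°C. Toxin applied for 10 min via a perfusion needle. Peak IBa measured relative to control. For activation, steps from Vh -90 mV to +70 mV in 10-mV increments at 0.1 Hz. P-P/4 leak subtraction; n = 3.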

Series [9] has as its system Mus musculus. Kind of series: Neurotoxicity against Mus musculus C57BL/6 (mouse) assessed as cyanosis at 500 pmol, icv. To be noted: in vivo, icv_or_intrathecal. It is filed as toxicity, organism-based. The essentials:
as §1

The subject of series [10] is Mus musculus. Kind of series: Neurotoxicity against Mus musculus C57BL/6 (mouse) assessed as tail erection at 500 pmol, icv. In kind it is toxicity, organism-based. As to conditions: in vivo, icv_or_intrathecal. Summed up: as §1
Series [11] deals with Voltage-gated sodium channel Nav1 alpha subunit (Periplaneta americana) (UniProt D0E0C1). Kind of series: Inhibition of Nav channel in Periplaneta americana (American cockroach) DUM neurons assessed as effect on voltage-dependent activation at 330 nM measured at holding potential -90 mV depolarised to +70 mV with 10 mV increments for 10 min by whole cell patch clamp assay. The essentials: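 Whole-cell voltage clamp of TTX-sensitive Na+ current in DUM neurons isolated from adult cockroaches and kept no longer than 24 h at 30°C. Bath (mM): NaCl 80, CsCl 5, CaCl2 1.8, TEA-Cl 50, 4-AP 5, HEPES 10, NiCl2 0.1, CdCl2 1, pH 7.4. Vh -90 mV; test pulse to -10 mV, or steps to +70 mV in 10-mV increments at 0.1 Hz. P-P/4 leak subtraction; 20–23°C.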

In series [12] the test system is Mus musculus. Kind of series: Neurotoxicity against Mus musculus C57BL/6 (mouse) assessed as respiratory paralysis at 500 pmol, icv. As to conditions: in vivo, icv_or_intrathecal. In kind it is toxicity, organism-based. The essentials: as §1
The nature of series [13]: Inhibition of delayed rectifier potassium channel IK(DR) in Periplaneta americana (American cockroach) DUM neurons at 330 nM measured at holding potential -90 mV depolarized to +30 mV after 10 min by whole cell voltage clamp assay in presence of CdCl2 and ChTx relative to control.
Series [14] deals with Mus musculus. Kind of series: Neurotoxicity against Mus musculus C57BL/6 (mouse) assessed as extension of toes at 500 pmol, icv. It is filed as toxicity, organism-based. To be noted: in vivo, icv_or_intrathecal. The essentials:
as §1

Series [15] has as its target Voltage-dependent calcium channel alpha-1 subunit (Blattella germanica) (UniProt O18323). Kind of series: Inhibition of high voltage activated Cav channel in Periplaneta americana (American cockroach) DUM neurons assessed as effect on voltage-dependent activation at 330 nM measured at holding potential -90 mV depolarized to +70 mV with 10 mV increments after 10 min by whole cell patch clamp assay. The essentials:
as §2

The subject of series [16] is Mus musculus. Kind of series: Neurotoxicity against Mus musculus C57BL/6 (mouse) assessed as extension of leg at 500 pmol, icv. It is filed as toxicity, organism-based. To be noted: in vivo, icv_or_intrathecal. The essentials:
as §1

Series [17] concerns Gryllus bimaculatus. Kind of series: Neurotoxicity against third-instar nymph stage of Gryllus bimaculatus (cricket) assessed as paralysis at 1.1 nmol/g measured within 5 min. In kind it is functional, organism-based.
In series [18] the target is Voltage-dependent calcium channel alpha-1 subunit (Blattella germanica) (UniProt O18323). Kind of series: Inhibition of voltage-gated calcium channel Cav-mediated late-sustained current in Periplaneta americana (American cockroach) DUM neurons assessed as measured at holding potential -80 mV depolarized to +40 mV after 10 min by whole cell patch clamp assay in presence of CdCl2. Summed up: (§3)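 BK(Ca) current in DUM neurons with 5 mM 4-AP in the bath. Toxin perfused for 10 min or to equilibrium; then 1 mM CdCl2 plus 30 nM ChTx added, and the residual current subtracted. 100-ms steps from Vh -80 mV to +30 mV, or to +40 mV in 10-mV increments for I–V. Peak (fast-transient) and 100-ms (late) amplitudes measured. IC50 from logistic fit; n = 3–6.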

Series [19] has the same target. Kind of series: Inhibition of voltage-gated calcium channel Cav-mediated fast-transient current in Periplaneta americana (American cockroach) DUM neurons assessed as measured at holding potential -80 mV depolarized to +40 mV after 10 min by whole cell patch clamp assay in presence of CdCl2. The essentials: as §3
For series [20] the target is unchanged. Kind of series: Inhibition of voltage-gated calcium channel Cav-mediated late-sustained current in Periplaneta americana (American cockroach) DUM neurons assessed as effect on voltage-dependent activation at 25 nM measured at holding potential -80 mV in 10 mV increments depolarized to +40 mV after 10 min by whole cell patch clamp assay in presence of CdCl2.

The nature of series [21]: Inhibition of transient A type potassium channel IK(A) in Periplaneta americana (American cockroach) DUM neurons at 330 nM measured at holding potential -90 mV depolarized to +30 mV after 10 min by whole cell patch clamp assay in presence of CdCl2 and ChTx.
Series [22] relates to Gryllus bimaculatus. Kind of series: Neurotoxicity against third-instar nymph stage of Gryllus bimaculatus (cricket) assessed as mortality at 1.1 nmol/g measured at 15 min. In kind it is functional, organism-based.
The subject of series [23] is Mus musculus. Kind of series: Neurotoxicity against Mus musculus C57BL/6 (mouse) assessed as tonic paralysis at 500 pmol, icv. To be noted: in vivo, icv_or_intrathecal. It is filed as toxicity, organism-based. Summed up: as §1
For series [24], the target named is Voltage-dependent calcium channel alpha-1 subunit (Blattella germanica) (UniProt O18323). Kind of series: Inhibition of voltage-gated calcium channel Cav-mediated fast-transient current in Periplaneta americana (American cockroach) DUM neurons assessed as effect on voltage-dependent activation at 25 nM measured at holding potential -80 mV in 10 mV increments depolarized to +40 mV after 10 min by whole cell patch clamp assay in presence of CdCl2. Summed up: as §3

Sequence of Voltage-dependent calcium channel alpha-1 subunit (Blattella germanica) (O18323 as listed by the source): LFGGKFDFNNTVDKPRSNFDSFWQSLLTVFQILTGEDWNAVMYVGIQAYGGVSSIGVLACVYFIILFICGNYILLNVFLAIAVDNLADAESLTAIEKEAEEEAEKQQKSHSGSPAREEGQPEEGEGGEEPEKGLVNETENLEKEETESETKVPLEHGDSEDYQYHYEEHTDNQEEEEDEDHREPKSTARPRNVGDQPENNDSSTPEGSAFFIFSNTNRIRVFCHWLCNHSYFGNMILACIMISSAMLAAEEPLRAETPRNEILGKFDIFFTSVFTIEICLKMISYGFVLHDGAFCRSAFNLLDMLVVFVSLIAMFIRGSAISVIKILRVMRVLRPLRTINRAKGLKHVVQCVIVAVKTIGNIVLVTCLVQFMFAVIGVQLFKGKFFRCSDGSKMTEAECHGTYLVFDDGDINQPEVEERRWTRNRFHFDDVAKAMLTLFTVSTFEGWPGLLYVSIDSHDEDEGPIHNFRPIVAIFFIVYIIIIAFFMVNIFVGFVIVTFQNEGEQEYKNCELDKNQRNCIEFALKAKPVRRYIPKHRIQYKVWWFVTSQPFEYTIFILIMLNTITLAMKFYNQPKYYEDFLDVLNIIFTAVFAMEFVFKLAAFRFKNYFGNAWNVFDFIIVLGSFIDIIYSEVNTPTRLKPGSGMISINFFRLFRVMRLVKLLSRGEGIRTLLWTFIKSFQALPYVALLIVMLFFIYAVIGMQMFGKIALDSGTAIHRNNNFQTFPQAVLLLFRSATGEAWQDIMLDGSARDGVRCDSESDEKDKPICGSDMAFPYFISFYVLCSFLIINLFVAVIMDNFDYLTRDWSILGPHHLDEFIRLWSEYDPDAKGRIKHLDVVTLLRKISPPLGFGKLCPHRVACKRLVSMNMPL
Sequence of Voltage-gated sodium channel Nav1 alpha subunit (Periplaneta americana) (D0E0C1 as listed by the source): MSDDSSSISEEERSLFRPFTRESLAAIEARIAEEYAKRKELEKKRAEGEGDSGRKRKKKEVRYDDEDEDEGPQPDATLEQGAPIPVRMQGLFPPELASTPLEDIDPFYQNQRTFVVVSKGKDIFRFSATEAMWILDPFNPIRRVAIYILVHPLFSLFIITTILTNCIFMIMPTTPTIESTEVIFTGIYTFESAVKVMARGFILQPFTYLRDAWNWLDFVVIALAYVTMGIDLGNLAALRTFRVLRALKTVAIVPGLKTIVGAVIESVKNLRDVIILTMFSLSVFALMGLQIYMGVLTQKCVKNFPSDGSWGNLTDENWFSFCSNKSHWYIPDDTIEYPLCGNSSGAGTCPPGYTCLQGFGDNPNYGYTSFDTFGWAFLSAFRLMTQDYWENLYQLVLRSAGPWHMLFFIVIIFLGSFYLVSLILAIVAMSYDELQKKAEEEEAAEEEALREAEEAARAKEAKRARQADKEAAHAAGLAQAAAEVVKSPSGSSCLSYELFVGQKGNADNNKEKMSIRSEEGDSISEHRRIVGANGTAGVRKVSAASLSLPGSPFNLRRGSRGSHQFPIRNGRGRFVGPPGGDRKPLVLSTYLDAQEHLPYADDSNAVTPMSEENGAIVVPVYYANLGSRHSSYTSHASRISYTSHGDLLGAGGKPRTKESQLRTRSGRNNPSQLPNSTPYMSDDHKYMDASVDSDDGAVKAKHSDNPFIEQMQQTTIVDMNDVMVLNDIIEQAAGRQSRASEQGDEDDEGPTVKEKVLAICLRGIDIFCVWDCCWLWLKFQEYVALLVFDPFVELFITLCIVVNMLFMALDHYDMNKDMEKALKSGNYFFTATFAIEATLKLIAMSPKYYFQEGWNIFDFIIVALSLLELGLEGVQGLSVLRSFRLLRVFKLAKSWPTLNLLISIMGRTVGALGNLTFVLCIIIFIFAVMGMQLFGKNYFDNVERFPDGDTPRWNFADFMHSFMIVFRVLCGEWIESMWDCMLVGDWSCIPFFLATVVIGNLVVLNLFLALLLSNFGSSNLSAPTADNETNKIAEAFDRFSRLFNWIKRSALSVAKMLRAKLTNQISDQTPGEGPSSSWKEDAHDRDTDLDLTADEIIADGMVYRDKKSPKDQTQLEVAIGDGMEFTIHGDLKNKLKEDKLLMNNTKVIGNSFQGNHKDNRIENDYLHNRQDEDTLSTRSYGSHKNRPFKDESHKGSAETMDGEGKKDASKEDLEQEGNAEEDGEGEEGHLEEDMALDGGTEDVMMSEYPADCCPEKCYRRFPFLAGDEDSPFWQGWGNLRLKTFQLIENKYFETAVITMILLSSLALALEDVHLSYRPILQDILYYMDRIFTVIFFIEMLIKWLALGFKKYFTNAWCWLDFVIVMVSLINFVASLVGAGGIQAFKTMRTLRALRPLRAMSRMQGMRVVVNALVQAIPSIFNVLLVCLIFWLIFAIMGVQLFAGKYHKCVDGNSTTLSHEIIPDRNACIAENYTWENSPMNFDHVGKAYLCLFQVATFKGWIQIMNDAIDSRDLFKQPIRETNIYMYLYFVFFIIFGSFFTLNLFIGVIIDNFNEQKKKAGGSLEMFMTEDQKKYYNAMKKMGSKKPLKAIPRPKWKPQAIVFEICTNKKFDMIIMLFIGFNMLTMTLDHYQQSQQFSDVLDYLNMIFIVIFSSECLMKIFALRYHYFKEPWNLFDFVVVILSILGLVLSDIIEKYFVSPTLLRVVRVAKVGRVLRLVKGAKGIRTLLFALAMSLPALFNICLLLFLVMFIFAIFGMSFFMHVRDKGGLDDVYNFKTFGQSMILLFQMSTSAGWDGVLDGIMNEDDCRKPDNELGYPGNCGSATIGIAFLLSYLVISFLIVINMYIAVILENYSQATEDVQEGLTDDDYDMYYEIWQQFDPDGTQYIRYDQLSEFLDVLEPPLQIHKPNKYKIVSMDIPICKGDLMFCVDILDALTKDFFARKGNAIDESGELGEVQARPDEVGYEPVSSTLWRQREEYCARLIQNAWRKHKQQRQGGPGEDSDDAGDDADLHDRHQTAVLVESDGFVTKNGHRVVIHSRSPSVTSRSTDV

As for `CSCC[C@@H]1NC(=O)[C@H](CCCCN)NC(=O)[C@H](Cc2ccccc2)NC(=O)[C@H](CCC(N)=O)NC(=O)[C@@H](NC(=O)[C@@H](N)Cc2ccc(O)cc2)CSSC[C@@H]2NC(=O)[C@@H]3CSSC[C@@H](C(=O)N[C@@H](CCCCN)C(=O)N[C@@H](CC(C)C)C(=O)N[C@@H](CC(N)=O)C(=O)N[C@@H](CC(C)C)C(=O)O)NC(=O)[C@H](Cc4c[nH]c5ccccc45)NC(=O)[C@H](CC(C)C)NC(=O)[C@H](CCCNC(=N)N)NC(=O)[C@H](CSSC[C@H](NC(=O)[C@H]([C@@H](C)O)NC(=O)[C@H](Cc4c[nH]c5ccccc45)NC1=O)C(=O)N[C@@H](CC(=O)O)C(=O)N[C@@H](CO)C(=O)N[C@@H](CCC(=O)O)C(=O)N[C@@H](CCCNC(=N)N)C(=O)N[C@@H](CCCCN)C(=O)N3)NC(=O)[C@H](C(C)C)NC(=O)[C@H](CCSC)NC(=O)[C@H](CC(=O)O)NC(=O)[C@H](CCC(=O)O)NC2=O`, the Activity entry is reported as “Toxic” in series [1]; “Non-toxic” in series [2]; “Non-toxic” in series [3]; “Toxic” in series [6]; “Toxic” in [9]; “Toxic” in series [10]. For the same compound, the Activity entry in series [12], in series [14], in series [16] and in [23] was “Toxic” in each case. Moreover, the inhibition entry in series [4], in [7], in series [8], in [11], in [13] and in series [15] was “inactive” in each case. Also, the inhibition entry in series [20], in [21] and in [24] was “inactive” each time. Besides, in series [5], the inhibition entry was “Active”. Besides, the result in series [17] and in series [22] was Active. Besides, the inhibition result in series [18] and in series [19] was “Dose-dependent effect” throughout.
